pEC50, pIC50: −log10 of the molar value. ≈ marks a conversion by molar mass, not a printed value.

In series [1] the target is T1, GABA-A receptor; alpha-1/beta-2/gamma-2 (Homo sapiens) (UniProt P14867+P47870+P18507). Kind of series: Maximum response for enhancement of currents elicited by GABA at EC5 (6-12 uM). The class given is functional.
For series [2], the target named is T1, GABA-A receptor; alpha-1/beta-2/gamma-2 (Homo sapiens). In words: Hill coefficient for enhancement of currents elicited by GABA at EC5 (6-12 uM). The series is classed as functional.
The target of series [3] is T2, GABA-A receptor; alpha-1/beta-2/gamma-2 (Homo sapiens, UniProt P14867+P18507+P47870).
T2 sequence (P14867 whole entry): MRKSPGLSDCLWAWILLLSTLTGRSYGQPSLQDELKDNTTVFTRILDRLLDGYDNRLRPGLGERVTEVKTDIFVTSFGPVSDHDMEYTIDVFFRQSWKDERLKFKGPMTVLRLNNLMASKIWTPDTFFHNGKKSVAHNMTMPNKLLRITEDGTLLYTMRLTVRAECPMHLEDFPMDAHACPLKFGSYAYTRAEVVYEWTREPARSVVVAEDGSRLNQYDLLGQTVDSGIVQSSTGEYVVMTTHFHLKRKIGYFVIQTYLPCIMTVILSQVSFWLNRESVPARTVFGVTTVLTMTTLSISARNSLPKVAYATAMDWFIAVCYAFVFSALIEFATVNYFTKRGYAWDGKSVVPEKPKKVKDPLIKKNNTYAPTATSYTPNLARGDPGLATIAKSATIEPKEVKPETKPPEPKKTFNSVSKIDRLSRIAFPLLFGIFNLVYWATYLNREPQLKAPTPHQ
T2 sequence (P47870 whole entry): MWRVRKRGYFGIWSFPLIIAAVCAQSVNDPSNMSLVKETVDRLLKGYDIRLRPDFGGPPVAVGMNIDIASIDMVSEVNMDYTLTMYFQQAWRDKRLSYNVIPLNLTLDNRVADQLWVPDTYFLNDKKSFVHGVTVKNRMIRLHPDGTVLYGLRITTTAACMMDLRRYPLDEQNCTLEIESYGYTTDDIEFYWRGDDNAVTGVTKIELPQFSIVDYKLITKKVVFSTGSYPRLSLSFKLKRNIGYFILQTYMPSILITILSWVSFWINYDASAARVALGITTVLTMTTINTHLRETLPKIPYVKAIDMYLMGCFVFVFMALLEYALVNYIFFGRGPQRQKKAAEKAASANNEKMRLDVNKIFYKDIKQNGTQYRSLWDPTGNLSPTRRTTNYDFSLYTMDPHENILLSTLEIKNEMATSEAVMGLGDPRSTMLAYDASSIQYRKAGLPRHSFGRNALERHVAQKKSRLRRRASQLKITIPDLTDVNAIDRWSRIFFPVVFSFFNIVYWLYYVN
T2 sequence (P18507 whole entry): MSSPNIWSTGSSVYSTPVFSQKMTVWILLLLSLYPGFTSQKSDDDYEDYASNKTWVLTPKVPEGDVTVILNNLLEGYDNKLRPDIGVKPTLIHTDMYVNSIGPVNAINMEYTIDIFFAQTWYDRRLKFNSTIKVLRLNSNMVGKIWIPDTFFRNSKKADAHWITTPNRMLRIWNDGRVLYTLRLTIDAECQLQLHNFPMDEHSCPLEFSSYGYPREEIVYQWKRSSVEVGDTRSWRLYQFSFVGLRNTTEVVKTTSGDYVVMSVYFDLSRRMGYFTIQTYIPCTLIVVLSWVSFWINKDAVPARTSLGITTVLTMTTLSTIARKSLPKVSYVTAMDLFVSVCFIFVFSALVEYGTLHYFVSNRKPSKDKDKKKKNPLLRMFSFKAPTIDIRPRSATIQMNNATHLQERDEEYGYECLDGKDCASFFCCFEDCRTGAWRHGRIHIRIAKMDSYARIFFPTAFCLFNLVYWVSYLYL
In words: Inhibition of currents elicited by GABA at EC5 (6-12 uM). The series is classed as functional.

Series [4] addresses T3, GABA-A receptor; anion channel (Rattus norvegicus) (UniProt O09028+P15431+P18506+P18508+P19969+P20236+P23574+P23576+P28471+P28473+P30191+P62813+P63079+P63138+Q91ZM7+Q9ES14). Kind of series: Inhibition of [35S]TBPS binding to rat brain membranes at 100 uM. The series is classed as cell membranes. To be noted: Membrane.
The target of series [5] is T1, GABA-A receptor; alpha-1/beta-2/gamma-2 (Homo sapiens). Kind of series: Maximum activation of Gamma-aminobutyric acid A receptor compared to maximal control GABA current at >320 uM. The series is classed as functional.
Series [6] can be described thus: Anesthetic potency, Concentration for loss of righting reflexes (LORR) in Xenopus tadpoles. The class given is functional, frog. The method, boiled down:
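Pre-limb bud Xenopus tadpoles (1.5–2 cm), groups of 5–10 in oxygenated 5 mM Tris-HCl pH 7.4, low light; drug from buffer or ethanol stock (final ethanol ≤5 mM). Tipped at 30–40 min; no righting within 5 s = LORR. Pooled groups of 10–20; quantal curves by Waud method; SD reported.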

The target in series [7] is T2, GABA-A receptor; alpha-1/beta-2/gamma-2. Kind of series: Enhancement of currents elicited by GABA at EC5 (6-12 uM). The class given is functional.
Series [8] is described as follows: The octanol/water partition coefficient of [3H]azietomidate. The series is classed as physicochemical. The method, boiled down:
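Octanol/water two-phase mixture shaken in amber vial, settled 12 h, radiolabel partition measured.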

The nature of series [9]: Solubility in 0.05 M Tris-HCl buffer, pH 7.4. The series is classed as physicochemical. Conditions: read-out: S. Summed up: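 Excess compound shaken 3 h in 0.05 M Tris-HCl pH 7.4, centrifuged 10000g for 3 min, concentration read at 350 nm.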
The target of series [10] is Nicotinic acetylcholine receptor alpha1/beta1/gamma/delta (Mus musculus, UniProt P02716+P04756+P04760+P09690). In words: Inhibition of recombinant embryonic mouse muscle Nicotinic Acetylcholine Receptor (3 oocytes). The class given is cell-based, Oocyte. Summed up: (§1)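 Torpedo or embryonic mouse muscle nAChRs in Xenopus oocytes, two-electrode clamp at -70 mV, 20–22 °C, low-Ca ND-96 (0.3 mM CaCl2) without propylene glycol; drug coapplied 5 s with 10 μM acetylcholine after stable response; fit to single-site inhibition equation; reversibility after 5 min wash.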

Series [11] has as its target T1, GABA-A receptor; alpha-1/beta-2/gamma-2 (Homo sapiens). In words: Maximum levels of enhancement of currents from alpha-1-beta-2-gamma-2L-subunit of GABA receptor elicited by low concentrations of GABA. The series is classed as functional.
Series [12] addresses T3, GABA-A receptor; anion channel (Rattus norvegicus). Kind of series: Inhibition of [35S]TBPS binding to rat brain membranes at 100 uM (Range = 80-90%). The class given is cell membranes. To be noted: Membrane.
Series [13] addresses GABA-A receptor; anion channel. In words: Inhibition of [35S]TBPS binding to rat brain membranes. The series is classed as cell membranes, Membrane.
The target of series [14] is T2, GABA-A receptor; alpha-1/beta-2/gamma-2. In words: (§2) Direct activation of Gamma-aminobutyric acid A receptor in the absence of GABA. The class given is functional.
Series [15] concerns the target T1, GABA-A receptor; alpha-1/beta-2/gamma-2 (Homo sapiens). Kind of series: Maximum activation of Gamma-aminobutyric acid A receptor in the absence of GABA compared to GABA response. The series is classed as functional. Summed up:
(§3)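 Oocytes expressing GABA_A receptors, two-electrode clamp at -50 mV, 20–22 °C, ND-96 pH 7.6; drug applied without GABA, stocks in 35% propylene glycol (superfusate ≤170 mM). […] Washout up to 15 min.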

Series [16] concerns the target T4, Acetylcholine receptor (Torpedo californica, UniProt P02710+P02712+P02714+P02718). In words: (§4) Inhibition of currents when compound wascoapplied with acetylcholine to recombinant Torpedo nAcChoR (from 6 oocytes). The series is classed as cell-based, Oocyte. The method, boiled down:
as §1

Series [17] has as its target T2, GABA-A receptor; alpha-1/beta-2/gamma-2. In words: Ability to enhance currents from alpha-1-beta-2-gamma-2L-subunit of GABA receptor elicited by low concentrations of GABA. The series is classed as functional.
Series [18] concerns the target T1, GABA-A receptor; alpha-1/beta-2/gamma-2 (Homo sapiens). The description is as §2. The series is classed as functional. The method, boiled down:
as §3

For series [19] the target is unchanged. Kind of series: Maximum activation of Gamma-aminobutyric acid A receptor in the absence of GABA compared to 1 mM GABA. The class given is functional. Summed up: as §3
The nature of series [20]: Anesthetic potency, Concentration for loss of righting reflexes (LORR) in Rana temporaria. The series is classed as functional, frog.
The target in series [21] is T4, Acetylcholine receptor. Described as §4. The class given is functional, cell-based, Oocyte. The method, boiled down:
as §1

In the next series the test system is Torpedo. Kind of series: Concentration that reduced photoincorporation of [3H]azietomidate into the alpha and beta subunits of the nAcChoR in membranes of Torpedo electric organ. The class given is functional. Summed up: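 Torpedo californica nAChR-rich membranes, 2 mg/mL in Torpedo saline pH 7.0 with 1 mM oxidized glutathione, with 0.9 μM [3H]azietomidate, ± 300 μM carbamylcholine, ± R-etomidate; irradiated at 4 °C, 6 min at 254 nm or 25 min at 365 nm; 8% SDS-PAGE, fluorography, excised bands counted by scintillation.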

T4 sequence (P02710 whole entry): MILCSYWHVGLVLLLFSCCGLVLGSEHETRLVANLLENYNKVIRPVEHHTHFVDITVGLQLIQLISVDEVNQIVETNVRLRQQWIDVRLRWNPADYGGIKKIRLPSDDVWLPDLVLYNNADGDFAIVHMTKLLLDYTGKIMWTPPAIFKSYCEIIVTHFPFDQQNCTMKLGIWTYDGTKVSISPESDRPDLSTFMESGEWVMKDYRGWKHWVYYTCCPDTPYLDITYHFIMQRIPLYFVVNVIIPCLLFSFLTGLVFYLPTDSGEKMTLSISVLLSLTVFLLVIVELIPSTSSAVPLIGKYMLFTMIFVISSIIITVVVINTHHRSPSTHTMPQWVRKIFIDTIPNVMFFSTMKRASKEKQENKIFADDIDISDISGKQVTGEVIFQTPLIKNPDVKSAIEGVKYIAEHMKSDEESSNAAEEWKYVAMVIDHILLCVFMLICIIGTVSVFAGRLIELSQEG
T4 sequence (P02712 whole entry): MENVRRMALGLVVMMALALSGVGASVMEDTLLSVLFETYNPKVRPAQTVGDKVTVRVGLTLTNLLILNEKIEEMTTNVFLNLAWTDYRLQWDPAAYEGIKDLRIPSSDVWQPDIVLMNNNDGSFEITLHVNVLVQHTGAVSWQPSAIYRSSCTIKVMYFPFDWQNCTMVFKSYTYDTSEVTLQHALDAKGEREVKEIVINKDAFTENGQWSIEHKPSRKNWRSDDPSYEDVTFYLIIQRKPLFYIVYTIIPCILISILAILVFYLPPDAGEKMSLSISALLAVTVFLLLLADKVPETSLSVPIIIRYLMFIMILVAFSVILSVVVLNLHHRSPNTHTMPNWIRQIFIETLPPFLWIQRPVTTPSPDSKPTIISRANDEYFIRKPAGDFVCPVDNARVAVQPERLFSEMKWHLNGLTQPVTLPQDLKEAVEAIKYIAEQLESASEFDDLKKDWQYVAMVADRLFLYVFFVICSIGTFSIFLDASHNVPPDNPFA
T4 sequence (P02718 whole entry): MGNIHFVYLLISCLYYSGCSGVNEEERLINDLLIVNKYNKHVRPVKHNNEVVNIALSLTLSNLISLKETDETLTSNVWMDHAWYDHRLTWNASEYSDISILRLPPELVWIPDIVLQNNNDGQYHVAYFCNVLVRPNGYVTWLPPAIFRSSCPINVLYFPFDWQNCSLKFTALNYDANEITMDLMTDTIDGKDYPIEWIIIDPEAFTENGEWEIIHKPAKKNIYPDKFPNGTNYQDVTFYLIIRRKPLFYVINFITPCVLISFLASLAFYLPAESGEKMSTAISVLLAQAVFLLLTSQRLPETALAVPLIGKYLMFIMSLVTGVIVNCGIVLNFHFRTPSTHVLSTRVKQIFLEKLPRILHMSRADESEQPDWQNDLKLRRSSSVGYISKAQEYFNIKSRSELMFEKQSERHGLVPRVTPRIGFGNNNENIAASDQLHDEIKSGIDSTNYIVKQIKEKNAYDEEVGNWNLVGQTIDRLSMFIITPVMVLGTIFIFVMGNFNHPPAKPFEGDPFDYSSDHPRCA
T4 sequence (P02714 whole entry): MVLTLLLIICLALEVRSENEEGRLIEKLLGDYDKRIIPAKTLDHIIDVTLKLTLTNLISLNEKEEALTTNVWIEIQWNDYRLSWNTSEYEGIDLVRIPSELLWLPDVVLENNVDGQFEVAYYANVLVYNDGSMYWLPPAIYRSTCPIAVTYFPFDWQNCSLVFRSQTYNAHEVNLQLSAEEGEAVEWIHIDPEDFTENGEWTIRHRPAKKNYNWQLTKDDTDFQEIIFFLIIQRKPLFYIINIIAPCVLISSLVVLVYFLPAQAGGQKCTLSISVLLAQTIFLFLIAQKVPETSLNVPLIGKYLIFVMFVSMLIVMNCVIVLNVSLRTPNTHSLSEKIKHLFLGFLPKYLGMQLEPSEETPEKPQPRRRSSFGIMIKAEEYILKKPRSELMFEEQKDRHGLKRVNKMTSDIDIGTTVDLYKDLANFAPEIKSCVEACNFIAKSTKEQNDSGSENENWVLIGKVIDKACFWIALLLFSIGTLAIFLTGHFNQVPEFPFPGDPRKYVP
Nicotinic acetylcholine receptor alpha1/beta1/gamma/delta, sequence (P04756 whole entry): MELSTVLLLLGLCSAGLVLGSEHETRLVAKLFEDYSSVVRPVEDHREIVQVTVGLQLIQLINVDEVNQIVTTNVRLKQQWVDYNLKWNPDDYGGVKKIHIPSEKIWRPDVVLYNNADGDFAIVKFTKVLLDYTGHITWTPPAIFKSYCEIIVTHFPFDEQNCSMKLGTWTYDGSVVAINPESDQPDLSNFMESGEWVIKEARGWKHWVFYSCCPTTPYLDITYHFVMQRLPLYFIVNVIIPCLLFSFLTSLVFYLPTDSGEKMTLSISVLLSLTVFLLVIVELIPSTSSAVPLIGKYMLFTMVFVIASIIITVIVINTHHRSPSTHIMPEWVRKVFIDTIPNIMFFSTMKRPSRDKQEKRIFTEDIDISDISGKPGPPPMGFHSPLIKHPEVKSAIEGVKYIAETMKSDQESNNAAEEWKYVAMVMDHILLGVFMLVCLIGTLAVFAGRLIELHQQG
Nicotinic acetylcholine receptor alpha1/beta1/gamma/delta, sequence (P09690 whole entry): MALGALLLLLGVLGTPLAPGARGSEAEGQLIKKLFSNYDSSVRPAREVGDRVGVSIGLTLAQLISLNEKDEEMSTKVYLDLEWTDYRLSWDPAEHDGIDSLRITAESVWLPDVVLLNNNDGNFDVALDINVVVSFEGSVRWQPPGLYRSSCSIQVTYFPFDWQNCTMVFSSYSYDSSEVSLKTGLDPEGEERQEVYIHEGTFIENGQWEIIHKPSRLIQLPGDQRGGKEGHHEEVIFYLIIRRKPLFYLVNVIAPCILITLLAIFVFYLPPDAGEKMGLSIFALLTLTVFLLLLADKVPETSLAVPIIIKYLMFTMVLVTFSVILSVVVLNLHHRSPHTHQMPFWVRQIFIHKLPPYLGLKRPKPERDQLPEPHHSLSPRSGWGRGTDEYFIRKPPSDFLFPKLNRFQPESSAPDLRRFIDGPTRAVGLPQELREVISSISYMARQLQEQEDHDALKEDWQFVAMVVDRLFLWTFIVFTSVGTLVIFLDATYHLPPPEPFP
Nicotinic acetylcholine receptor alpha1/beta1/gamma/delta, sequence (P02716 whole entry): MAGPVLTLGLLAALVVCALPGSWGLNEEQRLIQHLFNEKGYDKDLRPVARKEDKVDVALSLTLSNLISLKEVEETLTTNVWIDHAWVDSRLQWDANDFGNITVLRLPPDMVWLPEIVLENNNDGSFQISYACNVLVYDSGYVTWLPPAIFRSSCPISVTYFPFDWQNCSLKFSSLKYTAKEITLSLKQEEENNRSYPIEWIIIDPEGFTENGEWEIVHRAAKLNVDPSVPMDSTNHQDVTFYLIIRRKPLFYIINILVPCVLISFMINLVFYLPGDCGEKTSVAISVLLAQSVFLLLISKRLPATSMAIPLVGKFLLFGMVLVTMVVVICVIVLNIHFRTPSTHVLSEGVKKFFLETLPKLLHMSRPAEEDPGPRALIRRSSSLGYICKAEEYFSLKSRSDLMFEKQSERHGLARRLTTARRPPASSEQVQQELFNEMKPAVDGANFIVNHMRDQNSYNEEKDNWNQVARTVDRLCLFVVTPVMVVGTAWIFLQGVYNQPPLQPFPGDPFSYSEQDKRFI
Nicotinic acetylcholine receptor alpha1/beta1/gamma/delta, sequence (P04760 whole entry): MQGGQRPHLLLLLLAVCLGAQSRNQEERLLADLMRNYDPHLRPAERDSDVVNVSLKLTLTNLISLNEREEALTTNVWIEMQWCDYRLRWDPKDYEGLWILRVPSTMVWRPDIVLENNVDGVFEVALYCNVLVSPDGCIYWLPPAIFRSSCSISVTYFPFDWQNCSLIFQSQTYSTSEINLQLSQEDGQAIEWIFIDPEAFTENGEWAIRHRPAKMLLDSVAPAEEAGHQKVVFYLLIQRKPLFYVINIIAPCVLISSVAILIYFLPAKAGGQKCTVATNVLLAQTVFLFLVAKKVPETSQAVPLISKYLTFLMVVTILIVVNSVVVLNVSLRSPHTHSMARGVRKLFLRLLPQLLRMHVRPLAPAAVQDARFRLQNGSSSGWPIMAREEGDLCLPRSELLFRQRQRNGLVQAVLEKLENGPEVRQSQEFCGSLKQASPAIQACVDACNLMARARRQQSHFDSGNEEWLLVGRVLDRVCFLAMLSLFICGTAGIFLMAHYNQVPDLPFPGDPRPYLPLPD

What is called pIC50 is the negative decadic logarithm of the IC50, by convention in mol/L. As usually defined, the inhibition is the relative decrease from the control value, in per cent. By Emax is commonly meant the maximal effect, on the per cent scale that the assay sets. A word on the pEC50: it is the negative decadic logarithm of the EC50, by convention in mol/L. As to `C[C@@H](c1ccccc1)n1cncc1C(=O)OCCC1(C)N=N1`, in series [1], the Max response was 94%. In addition, the nH in [2] was 1.6. Moreover, in series [3], the pIC50 is 4.18. Also, in [4], the inhibition came to 60%. In [5], this compound showed an Emax of 0.5%. Moreover, the pEC50 in series [6] is 4.85; in series [7] it was 4.70.
In [8], `CC(c1ccccc1)n1cncc1C(=O)OCCC1(C)N=N1` (stereo unspecified) [AZIETOMIDATE] showed a Partition coefficient of 3600. For the same compound, in series [9], the solubility amounted to 540 µM (≈ 161 µg/mL). Besides, the pIC50 in series [10] was 4.60.
As to `C[C@H](c1ccccc1)n1cncc1C(=O)OCCC1(C)N=N1`, the Max response in series [1] was 94%. In addition, the nH in series [2] is 1.5. In addition, the Emax in series [11] is 127%; in series [15], 14%. Also, the pIC50 was 3.98 in series [3], 5.31 in [13] and 4.64 on Acetylcholine receptor [16]. In series [12], this compound yielded an inhibition of less than 90%. The pEC50 in series [14] is 4.43; in [6], 5.66; in [17], 5.92; in series [7] it was 5.70.
`CCOC(=O)c1cncn1[C@@H](C)c1ccccc1` [S-ETOMIDATE]: the Max response in [1] was found to be 110%. Moreover, the nH in [2] is 1.9. For the same compound, the Concentration in series [18] turned out to be 100 µM. Further, the Emax in series [19] came out at 2.9%. In series [20], this compound had a negative-log EC50 (pEC50) of 4.24.
For `CCOC(=O)c1cncn1[C@H](C)c1ccccc1` [ETOMIDATE], the Max response in [1] was determined as 110%. Moreover, in [2], the nH amounted to 1.2. Moreover, the Emax in series [11] is 127%; in series [15], 18%. Besides, the values for the negative-log IC50 (pIC50) (in series [10]; on Acetylcholine receptor [21]) were 4.30 and 4.39, respectively. Further, the pEC50 in series [20] is 5.47; in series [6], 5.64. The Concentration with Torpedo was found to be 300 µM.

(Values after ChEMBL document CHEMBL1136745 (J Med Chem, 2003).)
